This note sets out measurements from ChEMBL document CHEMBL4004835, “Discovery of Novel Disruptor of Silencing Telomeric 1-Like (DOT1L) Inhibitors using a Target-Specific Scoring Function for the (S)-Adenosyl-l-methionine (SAM)-Dependent Methyltransferase Family” (J Med Chem, 2017).

Test [1] concerns the target DNA (cytosine-5)-methyltransferase 1 (Homo sapiens) (UniProt P26358). The experiment in a line: Inhibition of DNMT1 (unknown origin) at 50 and 100 uM preincubated for 15 mins followed by poly(dI-DC) substrate and [3H]-SAM addition after 120 mins by liquid MicroBeta counting. The gist of the method: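 In modified Tris buffer, enzyme preincubated 15 min at room temperature; poly(dI-dC) substrate and [3H]SAM added; 120 min at 37 °C; reaction transferred to 0.5% PEI-pretreated filter plates, vacuumed, read by MicroBeta; SAH as positive control.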

The target in test [2] is Histone-lysine N-methyltransferase EZH2 (Homo sapiens) (UniProt Q15910). The experiment in a line: Inhibition of EZH2 (unknown origin) at 50 and 100 uM preincubated for 15 mins followed by substrate and [3H]-SAM addition for 60 mins in presence of H3K27me peptide measured after 60 mins by liquid scintillation counting method. In outline:
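In modified Tris buffer with H3K27me peptide, enzyme preincubated 15 min at room temperature; substrate added to start; stopped with cold SAM; mix on Flashplate at least 60 min at room temperature, washed with water plus 0.1% Tween-20, read by scintillation counting.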

The test system of test [3] is MV4-11. Description: Induction of cell cycle arrest in human MV4-11 cells assessed as accumulation at S phase at 12.5 uM after 48 hrs by propidium iodide/RNase-staining based flow cytometric analysis (reference value: 24.40 %). The class given is functional. In outline: (§1)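 MV4-11 cells (2 × 10^6) seeded in 12-well dishes, treated with different concentrations for 48 h, processed with a PI/RNase staining kit and analysed for cell-cycle distribution by FACSCalibur flow cytometry.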
A general note: A flow cytometer gives signals particle by particle.

The subject of test [4] is MV4-11. The experiment in a line: Induction of apoptosis in human MV4-11 cells assessed as viable cells at 25 uM after 72 hrs by annexin V/FITC and propidium iodide staining-based flow cytometric analysis (reference value: 90.3 %). Conditions: MV4-11, 72 h, read-out: Activity. The class given is functional.
In test [5] the test system is MV4-11. Description: Induction of apoptosis in human MV4-11 cells assessed as viable cells at 50 uM after 72 hrs by annexin V/FITC and propidium iodide staining-based flow cytometric analysis (reference value: 90.3 %). Conditions: MV4-11, 72 h, read-out: Activity. It is filed as functional.
Test [6] concerns MV4-11. Description: Induction of apoptosis in human MV4-11 cells assessed as necrotic cells at 12.5 uM after 72 hrs by annexin V/FITC and propidium iodide staining-based flow cytometric analysis (reference value: 0.04 %). It is filed as functional.
The test system of test [7] is MV4-11. Description: Induction of apoptosis in human MV4-11 cells assessed as necrotic cells at 6.25 uM after 72 hrs by annexin V/FITC and propidium iodide staining-based flow cytometric analysis (reference value: 0.04 %). It is filed as functional.
Another test concerns K562. The experiment in a line: Cytotoxicity against human K562 cells assessed as reduction in cell viability after 72 hrs by alamar blue assay. It is filed as functional, cell-based. Conditions: K562, 72 h. The gist of the method:
(§2)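 Cells cultured in RPMI 1640 with 10% FBS and 1% penicillin/streptomycin, treated with a range of concentrations or equal DMSO, 37 °C, 5% CO2, 72 h. Viability read by alamar blue (ex 544/em 590 nm); percent proliferation and IC50 curve fitted.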
(Resazurin is reduced to fluorescent resorufin, in cell work by metabolically active cells.)

Another test concerns Kasumi 1. Description: Cytotoxicity against human Kasumi-1 cells assessed as reduction in cell viability after 72 hrs by alamar blue assay. The class given is functional, cell-based. Conditions: Kasumi 1, 72 h. In outline:
as §2

The test system of test [8] is MV4-11. The experiment in a line: Induction of cell cycle arrest in human MV4-11 cells assessed as accumulation at G1 phase at 12.5 uM after 48 hrs by propidium iodide/RNase-staining based flow cytometric analysis (reference value: 68.16 %). It is filed as functional. The gist of the method:
as §1

The test system of test [9] is MV4-11. The experiment in a line: Induction of apoptosis in human MV4-11 cells assessed as necrotic cells at 50 uM after 72 hrs by annexin V/FITC and propidium iodide staining-based flow cytometric analysis (reference value: 0.04 %). It is filed as functional.
Another test deals with HL-60. The experiment in a line: Cytotoxicity against human HL60 cells assessed as reduction in cell viability after 72 hrs by alamar blue assay. The class given is functional, cell-based. Conditions: HL-60, 72 h. The gist of the method: as §2
Test [10] relates to MV4-11. Description: Induction of apoptosis in human MV4-11 cells assessed as early apoptotic cells at 50 uM after 72 hrs by annexin V/FITC and propidium iodide staining-based flow cytometric analysis (reference value: 5.66 %). The class given is functional.
The test system of test [11] is MV4-11. The experiment in a line: Induction of cell cycle arrest in human MV4-11 cells assessed as accumulation at G2 phase at 25 uM after 48 hrs by propidium iodide/RNase-staining based flow cytometric analysis (reference value: 7.44 %). The class given is functional. In outline:
as §1

The target in test [12] is Histone-lysine N-methyltransferase, H3 lysine-79 specific (Homo sapiens, UniProt Q8TEK3). The experiment in a line: Inhibition of N-terminal 6His-tagged human DOT1L (1 to 416 residues) expressed in Escherichia coli BL21(DE3) at 50 and 100 uM preincubated for 15 mins followed by [3H]-SAM addition measured after 120 mins by radioactive methylation assay. In outline: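 DOT1L and compound preincubated 15 min at room temperature; oligonucleosome and 3H-SAM added; reaction 120 min at room temperature, stopped with cold SAM; transferred to 0.5% PEI-pretreated filter plate, washed 3× with water, read by liquid scintillation counting.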
Chain of Histone-lysine N-methyltransferase, H3 lysine-79 specific (Q8TEK3 whole entry, looked up, the tested form may be a part): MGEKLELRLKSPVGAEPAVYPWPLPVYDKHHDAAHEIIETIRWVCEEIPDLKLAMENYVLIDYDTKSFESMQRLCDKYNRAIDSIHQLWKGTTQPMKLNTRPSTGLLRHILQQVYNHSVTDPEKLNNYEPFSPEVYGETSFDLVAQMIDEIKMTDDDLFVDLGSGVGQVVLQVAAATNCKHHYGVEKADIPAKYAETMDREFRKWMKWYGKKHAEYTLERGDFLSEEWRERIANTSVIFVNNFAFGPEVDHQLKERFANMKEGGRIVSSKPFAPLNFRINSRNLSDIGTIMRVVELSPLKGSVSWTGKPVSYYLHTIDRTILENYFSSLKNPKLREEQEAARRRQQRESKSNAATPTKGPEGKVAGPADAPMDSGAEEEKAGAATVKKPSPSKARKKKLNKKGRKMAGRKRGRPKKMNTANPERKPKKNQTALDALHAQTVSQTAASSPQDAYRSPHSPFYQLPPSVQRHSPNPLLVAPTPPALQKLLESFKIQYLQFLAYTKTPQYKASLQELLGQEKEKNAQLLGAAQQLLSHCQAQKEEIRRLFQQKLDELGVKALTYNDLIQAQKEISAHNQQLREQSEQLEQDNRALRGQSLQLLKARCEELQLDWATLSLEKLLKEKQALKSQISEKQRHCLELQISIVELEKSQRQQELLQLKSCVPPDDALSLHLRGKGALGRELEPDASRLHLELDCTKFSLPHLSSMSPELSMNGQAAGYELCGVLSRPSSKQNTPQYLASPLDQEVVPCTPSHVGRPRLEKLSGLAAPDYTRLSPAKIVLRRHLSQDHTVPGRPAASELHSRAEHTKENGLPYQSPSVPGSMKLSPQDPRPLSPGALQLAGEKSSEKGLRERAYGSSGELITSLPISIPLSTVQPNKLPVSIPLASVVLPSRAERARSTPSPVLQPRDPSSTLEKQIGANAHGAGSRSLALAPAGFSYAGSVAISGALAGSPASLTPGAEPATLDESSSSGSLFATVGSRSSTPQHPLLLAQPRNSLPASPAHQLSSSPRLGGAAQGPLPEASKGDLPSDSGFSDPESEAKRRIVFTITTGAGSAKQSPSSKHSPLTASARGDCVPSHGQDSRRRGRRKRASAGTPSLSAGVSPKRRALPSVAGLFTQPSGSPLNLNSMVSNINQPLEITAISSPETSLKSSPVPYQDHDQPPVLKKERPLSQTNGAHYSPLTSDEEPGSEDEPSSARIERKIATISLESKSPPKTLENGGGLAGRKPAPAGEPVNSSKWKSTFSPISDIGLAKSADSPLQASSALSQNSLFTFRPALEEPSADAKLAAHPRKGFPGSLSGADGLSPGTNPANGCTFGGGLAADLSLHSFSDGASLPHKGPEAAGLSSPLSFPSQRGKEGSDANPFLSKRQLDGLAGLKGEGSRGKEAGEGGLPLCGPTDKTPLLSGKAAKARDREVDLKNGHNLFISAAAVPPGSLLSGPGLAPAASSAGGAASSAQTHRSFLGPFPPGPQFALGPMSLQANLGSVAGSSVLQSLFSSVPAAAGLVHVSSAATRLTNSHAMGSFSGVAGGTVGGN

The test system of test [13] is MV4-11. The experiment in a line: Induction of cell cycle arrest in human MV4-11 cells assessed as accumulation at G2 phase at 50 uM after 48 hrs by propidium iodide/RNase-staining based flow cytometric analysis (reference value: 7.44 %). The class given is functional. In outline:
as §1

For test [14], the system named is MV4-11. The experiment in a line: Induction of apoptosis in human MV4-11 cells assessed as late apoptotic cells at 12.5 uM after 72 hrs by annexin V/FITC and propidium iodide staining-based flow cytometric analysis (reference value: 4.02 %). The class given is functional.
In test [15] the test system is MV4-11. Description: Induction of apoptosis in human MV4-11 cells assessed as late apoptotic cells at 25 uM after 72 hrs by annexin V/FITC and propidium iodide staining-based flow cytometric analysis (reference value: 4.02 %). The class given is functional.
Test [16] has as its system MV4-11. The experiment in a line: Induction of apoptosis in human MV4-11 cells assessed as early apoptotic cells at 6.25 uM after 72 hrs by annexin V/FITC and propidium iodide staining-based flow cytometric analysis (reference value: 5.66 %). It is filed as functional.
In test [17] the test system is MV4-11. The experiment in a line: Induction of cell cycle arrest in human MV4-11 cells assessed as accumulation at S phase at 6.25 uM after 48 hrs by propidium iodide/RNase-staining based flow cytometric analysis (reference value: 24.40 %). The class given is functional. In outline:
as §1

Test [18] relates to MV4-11. Description: Induction of apoptosis in human MV4-11 cells assessed as viable cells at 6.25 uM after 72 hrs by annexin V/FITC and propidium iodide staining-based flow cytometric analysis (reference value: 90.3 %). It is filed as functional. Conditions: MV4-11, 72 h, read-out: Activity.
The subject of test [19] is MV4-11. Description: Induction of cell cycle arrest in human MV4-11 cells assessed as accumulation at G2 phase at 6.25 uM after 48 hrs by propidium iodide/RNase-staining based flow cytometric analysis (reference value: 7.44 %). It is filed as functional. The gist of the method:
as §1

Test [20] relates to MV4-11. Description: Induction of apoptosis in human MV4-11 cells assessed as viable cells at 12.5 uM after 72 hrs by annexin V/FITC and propidium iodide staining-based flow cytometric analysis (reference value: 90.3 %). The class given is functional. Conditions: MV4-11, 72 h, read-out: Activity.
The target in test [21] is Protein arginine N-methyltransferase 1 (Homo sapiens) (UniProt Q99873). Description: Inhibition of PRMT1 (unknown origin) preincubated for 15 mins followed by biotinylated H3R2 substrate/[…]SAM addition for 60 mins measured after further 60 mins by AlphaLISA assay. The gist of the method: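 Enzyme incubated 15 min at room temperature; biotinylated H3R2 peptide (50 nM final) and SAM (300 nM final) added; at 60 min acceptor beads (10 μg/mL final) stop the reaction; after 60 min, donor beads (10 μg/mL final) added, 30 min at room temperature in low light; alpha signal read.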
Chain of Protein arginine N-methyltransferase 1 (Homo sapiens) (Q99873 whole entry, looked up): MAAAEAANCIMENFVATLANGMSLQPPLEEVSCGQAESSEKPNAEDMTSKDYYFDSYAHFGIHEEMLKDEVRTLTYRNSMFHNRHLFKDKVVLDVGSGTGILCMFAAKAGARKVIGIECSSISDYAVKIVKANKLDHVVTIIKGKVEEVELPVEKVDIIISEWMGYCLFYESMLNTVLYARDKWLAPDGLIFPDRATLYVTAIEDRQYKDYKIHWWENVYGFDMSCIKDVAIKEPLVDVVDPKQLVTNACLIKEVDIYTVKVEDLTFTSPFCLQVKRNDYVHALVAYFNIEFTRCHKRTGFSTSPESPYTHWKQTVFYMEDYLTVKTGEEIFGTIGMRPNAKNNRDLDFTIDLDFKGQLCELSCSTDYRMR
On the technique in general: In Alpha technology, singlet oxygen from a donor bead excites a nearby acceptor bead.

Molecules are shown by their SMILES. The source made the active and inactive calls. The calls are words filed in the database; no cut-off is given here.

Chain of DNA (cytosine-5)-methyltransferase 1 (Homo sapiens) (P26358 whole entry): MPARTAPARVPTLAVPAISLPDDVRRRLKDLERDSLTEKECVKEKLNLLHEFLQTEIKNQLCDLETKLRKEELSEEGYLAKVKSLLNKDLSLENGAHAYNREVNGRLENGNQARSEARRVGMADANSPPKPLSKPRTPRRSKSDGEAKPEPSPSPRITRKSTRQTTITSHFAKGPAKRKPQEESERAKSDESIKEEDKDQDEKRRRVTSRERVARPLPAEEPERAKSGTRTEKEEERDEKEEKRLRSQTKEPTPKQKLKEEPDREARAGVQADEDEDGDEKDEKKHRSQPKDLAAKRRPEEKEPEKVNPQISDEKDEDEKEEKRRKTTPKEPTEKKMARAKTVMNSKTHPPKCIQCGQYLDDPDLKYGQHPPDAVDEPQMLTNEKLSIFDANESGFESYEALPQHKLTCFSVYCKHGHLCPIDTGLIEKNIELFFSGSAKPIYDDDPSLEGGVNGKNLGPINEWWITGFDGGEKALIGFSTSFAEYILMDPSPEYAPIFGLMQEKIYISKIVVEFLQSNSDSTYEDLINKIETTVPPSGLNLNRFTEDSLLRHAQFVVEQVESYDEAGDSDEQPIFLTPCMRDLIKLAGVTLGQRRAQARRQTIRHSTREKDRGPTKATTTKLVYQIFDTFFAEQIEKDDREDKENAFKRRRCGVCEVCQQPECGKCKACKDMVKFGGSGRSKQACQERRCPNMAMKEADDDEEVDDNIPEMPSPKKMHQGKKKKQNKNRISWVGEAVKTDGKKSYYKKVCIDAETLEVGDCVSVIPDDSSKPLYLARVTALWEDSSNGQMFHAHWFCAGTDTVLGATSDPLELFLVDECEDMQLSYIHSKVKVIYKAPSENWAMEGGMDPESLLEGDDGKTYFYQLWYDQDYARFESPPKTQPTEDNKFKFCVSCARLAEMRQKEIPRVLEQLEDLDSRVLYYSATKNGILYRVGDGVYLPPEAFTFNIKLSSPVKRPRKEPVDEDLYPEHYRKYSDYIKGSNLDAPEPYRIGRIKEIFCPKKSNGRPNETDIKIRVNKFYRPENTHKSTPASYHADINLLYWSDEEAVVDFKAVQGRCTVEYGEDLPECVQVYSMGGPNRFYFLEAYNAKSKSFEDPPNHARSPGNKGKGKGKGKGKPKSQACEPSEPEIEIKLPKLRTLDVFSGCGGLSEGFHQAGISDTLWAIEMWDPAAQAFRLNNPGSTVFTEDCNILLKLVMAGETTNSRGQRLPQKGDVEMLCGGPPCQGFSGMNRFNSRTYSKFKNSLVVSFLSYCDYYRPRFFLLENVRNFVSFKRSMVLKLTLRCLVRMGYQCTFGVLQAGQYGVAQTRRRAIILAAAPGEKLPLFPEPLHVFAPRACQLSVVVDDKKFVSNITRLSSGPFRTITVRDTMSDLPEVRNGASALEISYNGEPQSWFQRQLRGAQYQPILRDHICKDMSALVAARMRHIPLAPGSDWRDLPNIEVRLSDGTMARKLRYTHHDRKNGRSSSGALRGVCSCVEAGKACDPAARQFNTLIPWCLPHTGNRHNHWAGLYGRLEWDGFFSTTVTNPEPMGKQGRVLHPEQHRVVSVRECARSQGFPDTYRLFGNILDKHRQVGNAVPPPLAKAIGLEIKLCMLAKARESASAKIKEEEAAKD
Chain of Histone-lysine N-methyltransferase EZH2 (Homo sapiens) (Q15910 whole entry, looked up): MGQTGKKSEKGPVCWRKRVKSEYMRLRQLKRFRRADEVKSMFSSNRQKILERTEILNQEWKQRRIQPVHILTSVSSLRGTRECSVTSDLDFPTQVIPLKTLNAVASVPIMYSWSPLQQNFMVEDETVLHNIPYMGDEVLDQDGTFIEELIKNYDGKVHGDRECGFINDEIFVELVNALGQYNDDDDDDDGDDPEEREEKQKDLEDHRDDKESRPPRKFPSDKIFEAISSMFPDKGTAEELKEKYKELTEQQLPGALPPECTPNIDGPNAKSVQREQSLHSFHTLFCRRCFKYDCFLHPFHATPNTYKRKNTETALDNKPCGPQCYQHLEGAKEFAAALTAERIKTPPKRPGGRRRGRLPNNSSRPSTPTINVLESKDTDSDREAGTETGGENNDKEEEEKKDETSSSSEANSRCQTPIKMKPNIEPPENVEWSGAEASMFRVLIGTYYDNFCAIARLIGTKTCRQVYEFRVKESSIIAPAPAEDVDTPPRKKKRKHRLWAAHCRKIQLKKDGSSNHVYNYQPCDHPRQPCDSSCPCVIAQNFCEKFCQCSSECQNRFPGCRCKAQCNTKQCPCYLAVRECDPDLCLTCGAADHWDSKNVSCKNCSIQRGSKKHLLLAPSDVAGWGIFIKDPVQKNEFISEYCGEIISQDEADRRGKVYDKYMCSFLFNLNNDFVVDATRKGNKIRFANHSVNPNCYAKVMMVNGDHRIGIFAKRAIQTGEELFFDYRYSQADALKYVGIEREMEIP

As usually defined, the inhibition is how much of the control response was suppressed. Broadly, the IC50 is the concentration that gives 50% inhibition. On to `Fc1cccc(-c2nn3c(Cn4nnc5ccccc54)nnc3s2)c1`, for which the inhibition in [1], in test [2] and in test [21] was less than 40% each time. Besides, the Activity in the test on MV4-11 [3] was found to be 25.38%; in the test with MV4-11 [6] it was 3.8%; in the test on MV4-11 [7], 1.37%; in the test with MV4-11 [8], 70.27%; with MV4-11 [9], 0.28%; in the test on MV4-11 [10] it was 55.2%. The Activity came to 0.99% with MV4-11 [11]; 0% in the test with MV4-11 [13]; 35.5% with MV4-11 [14]; 33.5% with MV4-11 [15]; 49.5% in the test with MV4-11 [16]; 26.56% in the test with MV4-11 [17]. Besides, in the test on MV4-11 [19], the Activity is 5.8%. Also, the viability at 25 µM with MV4-11 [4] is 6.76%. The viability at 50 µM with MV4-11 [5] turned out to be 3.75%. In addition, the IC50 with K562, in the test on Kasumi 1 and in the test with HL-60 was more than 200 µM each time. Moreover, the inhibition result in test [12] is “Active”. Also, in the test with MV4-11 [18], the viability at 6.25 µM was 24.2%. In addition, in the test with MV4-11 [20], the viability at 12.5 µM worked out at 10.6%.
